These results are taken from ChEMBL document CHEMBL1156242, “Synthesis of a novel series of diphenolic chromone derivatives as inhibitors of NO production in LPS-activated RAW264.7 macrophages” (Bioorg Med Chem, 2010).

Assay [1] has as its system RAW264.7. The assay can be described thus: Antiinflammatory activity in LPS-stimulated mouse RAW264.7 cells assessed as inhibition of nitric oxide production after 24 hrs by Griess reagent. Format: functional, cell-based. To be noted: RAW264.7, 24 h.
The test system of assay [2] is RAW264.7. Kind of assay: Cytotoxicity against LPS-stimulated mouse RAW264.7 cells after 24 hrs by MTT assay. To be noted: RAW264.7, 24 h. The assay is classed as cell-based. The method, boiled down: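 RAW264.7 in 96-well plates left untreated or exposed to compounds at various concentrations for 24 h. MTT (5 mg/mL) added 4 h before end. Lysis buffer (10% SDS, 50% DMF, pH 7.2) applied 6 h, absorbance read at 570 nm.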

The IC50 is the concentration that inhibits the measured activity by half. Turning to `O=c1c(O)coc2cc(O)cc(O)c12`, the 50% inhibitory concentration (IC50) in assay [1] and in assay [2] was > 100 µM in each case. For `COc1ccc(C(=O)Oc2coc3cc(O)cc(O)c3c2=O)cc1`, the IC50 was 47.2 µM in assay [1] and > 100 µM in assay [2]. In the case of `Cc1ccccc1C(=O)Oc1coc2cc(O)cc(O)c2c1=O`, the values for the half-maximal inhibitory concentration (IC50) in assay [1] and in assay [2] were 17 µM and > 100 µM, respectively.

In the case of `CS(=O)(=O)Oc1coc2cc(O)cc(O)c2c1=O`, the IC50 is 53.7 µM in assay [1] and > 100 µM in assay [2]. For `O=C(Oc1coc2cc(O)cc(O)c2c1=O)c1ccccc1`, the results for the IC50 in assay [1] and in assay [2] were 86.6 µM and > 100 µM, respectively. Turning to `O=c1cc(-c2ccc(O)c(O)c2)oc2cc(O)cc(O)c12` [LUTEOLIN], the IC50 in assay [1] stood at 10.4 µM.

In the case of `CCCCCCCCC(=O)Oc1coc2cc(O)cc(O)c2c1=O`, the IC50 in assay [1] was 62.2 µM; in assay [2], > 100 µM. On to `O=c1c(CO)coc2cc(O)cc(O)c12`, for which the half-inhibitory concentration (IC50) in assay [1] and in assay [2] was > 100 µM in each case. As for `CCCCC(=O)Oc1coc2cc(O)cc(O)c2c1=O`, the concentration for half-maximal inhibition (IC50) is 60.4 µM in assay [1] and > 100 µM in assay [2]. Regarding `O=c1cc(-c2ccc(O)cc2)oc2cc(O)cc(O)c12` [APIGENIN], the half-inhibitory concentration (IC50) in assay [1] came to 7.7 µM.

Take `CC(=O)Oc1coc2cc(O)cc(O)c2c1=O`: the IC50 in assay [1] was 60 µM; in assay [2], > 100 µM. For `Cc1ccc(S(=O)(=O)Oc2coc3cc(O)cc(O)c3c2=O)cc1` the same measures were 19.2 µM and > 100 µM. Take `O=c1c(-c2ccc(O)cc2)coc2cc(O)cc(O)c12` [GENISTEIN]: in assay [1], the IC50 amounted to 26 µM. Still for that read-out and setting: next, `CCn1cc(-c2ccc(O)cc2)c(=O)c2c(O)cc(O)cc21` [AZAISOFLAVONE]: 7.8 µM.
